Measurements as given in ChEMBL document CHEMBL1125477, “Highly potent and selective heptapeptide antagonists of the neurokinin NK-2 receptor” (J Med Chem, 1992).
Square brackets hold non-standard residues; d marks the D form. Peptide text beside a SMILES is read from it. * marks the point of attachment. Nle = CCCC[C@H](N)C(=O)O; Bz = O=C(c1ccccc1)*

Tests used:
[1] = target: T1, Substance-K receptor (Rattus norvegicus) (UniProt P16610); experiment: Compound was evaluated for antagonism of contractile response of rat colon muscularis mucosae (RC) at Tachykinin receptor 2; format: functional, tissue-based; conditions: Muscularis mucosa
T1 sequence (whole entry): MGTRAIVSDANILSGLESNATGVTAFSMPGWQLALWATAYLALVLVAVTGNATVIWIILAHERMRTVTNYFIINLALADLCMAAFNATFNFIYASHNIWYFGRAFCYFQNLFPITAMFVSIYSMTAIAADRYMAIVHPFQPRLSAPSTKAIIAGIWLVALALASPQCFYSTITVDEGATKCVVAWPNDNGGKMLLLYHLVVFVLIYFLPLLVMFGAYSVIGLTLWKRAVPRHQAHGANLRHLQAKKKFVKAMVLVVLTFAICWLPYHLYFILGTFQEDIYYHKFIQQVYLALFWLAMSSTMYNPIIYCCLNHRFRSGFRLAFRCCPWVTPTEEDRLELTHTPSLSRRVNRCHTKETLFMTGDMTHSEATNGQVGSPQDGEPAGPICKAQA
Method in brief: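 Colon muscularis mucosae from male AHA rats (250–500 g), killed by concussion and exsanguination. Contraction to neurokinin A (NK-2). At least two control agonist curves, then a single antagonist concentration per tissue. Equiactive agonist concentration-ratio taken at half-maximal response. pK_B = log(CR−1) − log[antagonist]. Mean ± SE over four to eight preparations.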

[2] = target: Substance-P receptor (Cavia porcellus) (UniProt P30547); experiment: Compound was evaluated for antagonism of contractile response of guinea pig ileum longitudinal smooth muscle (GPI) at Tachykinin receptor 1; format: functional, tissue-based
Method in brief: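 Isolated longitudinal smooth muscle of ileum from male Dunkin-Hartley guinea-pigs (300–600 g), killed by concussion and exsanguination. Contraction to SP methyl ester (NK-1 agonist). At least two control agonist curves, then one antagonist concentration per preparation. Concentration-ratio read graphically at half-maximal response. pK_B = log(CR−1) − log[antagonist]. Mean ± SE over four to eight tissues.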

[3] = target: T2, Neuromedin-K receptor (Rattus norvegicus) (UniProt P16177); experiment: Compound was evaluated for antagonism of contractile response of rat portal vein at Tachykinin receptor 3; format: functional
T2 sequence (whole entry): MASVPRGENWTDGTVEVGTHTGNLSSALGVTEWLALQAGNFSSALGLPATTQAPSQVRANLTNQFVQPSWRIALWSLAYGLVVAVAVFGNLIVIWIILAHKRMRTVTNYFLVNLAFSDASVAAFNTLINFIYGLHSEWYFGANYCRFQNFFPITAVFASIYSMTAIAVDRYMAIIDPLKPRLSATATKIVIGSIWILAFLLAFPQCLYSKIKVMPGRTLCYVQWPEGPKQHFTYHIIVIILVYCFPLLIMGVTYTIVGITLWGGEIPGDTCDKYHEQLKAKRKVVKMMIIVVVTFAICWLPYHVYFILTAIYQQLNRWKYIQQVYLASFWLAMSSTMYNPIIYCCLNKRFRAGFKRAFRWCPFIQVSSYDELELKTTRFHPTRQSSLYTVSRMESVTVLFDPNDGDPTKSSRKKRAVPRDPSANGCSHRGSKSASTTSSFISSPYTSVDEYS
Method in brief: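 Everted portal vein from male AHA rats (250–500 g). Contraction to senktide (NK-3). Agonist curves were repeated at least twice before exposure to one antagonist concentration per preparation. Concentration-ratio estimated graphically at the half-maximal level. pK_B = log(CR−1) − log(molar antagonist). Mean ± SE of four to eight tissues.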

Substance-P receptor (Cavia porcellus), sequence (P30547 whole entry): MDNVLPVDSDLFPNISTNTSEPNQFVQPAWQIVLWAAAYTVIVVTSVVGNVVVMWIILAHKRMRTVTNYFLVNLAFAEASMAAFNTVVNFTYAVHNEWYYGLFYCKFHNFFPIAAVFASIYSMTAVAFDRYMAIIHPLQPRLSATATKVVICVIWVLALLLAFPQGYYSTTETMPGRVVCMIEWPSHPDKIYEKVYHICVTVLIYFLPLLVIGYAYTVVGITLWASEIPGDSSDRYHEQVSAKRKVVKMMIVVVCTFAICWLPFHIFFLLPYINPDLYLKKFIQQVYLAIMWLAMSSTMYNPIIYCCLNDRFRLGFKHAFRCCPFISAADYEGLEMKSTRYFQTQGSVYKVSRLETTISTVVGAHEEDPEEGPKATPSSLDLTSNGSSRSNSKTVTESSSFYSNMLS

Row | pKB [1] | pKB [2] | pKB [3] | Structure (SMILES)
1 | 9.3 | 5.5 | 4.7 | CCCC[C@H](NC(=O)[C@@H]1CCCN1C(=O)[C@H]1CCCN1C(=O)[C@H](Cc1ccccc1)NC(=O)[C@@H](Cc1c[nH]c2ccccc12)NC(=O)[C@H](C)NC(=O)[C@H](C)NC(=O)OC(C)(C)C)C(N)=O
2 | 8.8 | 6.6 | 5.6 | CCCC[C@H](NC(=O)[C@@H]1CCCN1C(=O)[C@H]1CCCN1C(=O)[C@H](Cc1ccccc1)NC(=O)[C@@H](Cc1c[nH]c2ccccc12)NC(=O)[C@H](C)NC(=O)[C@H](CCC(N)=O)NC(=O)c1ccccc1)C(N)=O
3 | 9.6 | 6.4 | 6 | CCCC[C@H](NC(=O)[C@@H]1CCCN1C(=O)[C@H]1CCCN1C(=O)[C@H](Cc1ccccc1)NC(=O)[C@@H](Cc1c[nH]c2ccccc12)NC(=O)[C@H](C)NC(=O)[C@H](C)NC(=O)c1ccccc1)C(N)=O (Bz-AA[dW]F[dP]P[Nle]-NH2)
4 | 7.9 | 5.6 | 5.1 | CCCC[C@H](NC(=O)[C@@H]1CCCN1C(=O)[C@H]1CCCN1C(=O)[C@H](Cc1ccccc1)NC(=O)[C@@H](Cc1c[nH]c2ccccc12)NC(=O)[C@H](C)NC(=O)[C@H](CCC(N)=O)NC(=O)OC(C)(C)C)C(N)=O
